Experimental data taken from ChEMBL document CHEMBL5230149, “Discovery of novel ketoxime ether derivatives with potent FXR agonistic activity, oral effectiveness and high liver/blood ratio” (Bioorg Med Chem, 2021).
Calls of active or inactive are those of the source. The calls are words filed in the database; no cut-off is given here.

Legend:
Bile acid receptor = molecular target: T1, Bile acid receptor (Homo sapiens, UniProt Q96RI1); test: Agonist activity at human FXR expressed in human Huh-7 cells co-transfected with FXRE-Luc reporter plasmid assessed as receptor transactivation incubated for 16 hrs by luciferase reporter gene assay; type: cell-based
T1 sequence (Q96RI1 whole entry): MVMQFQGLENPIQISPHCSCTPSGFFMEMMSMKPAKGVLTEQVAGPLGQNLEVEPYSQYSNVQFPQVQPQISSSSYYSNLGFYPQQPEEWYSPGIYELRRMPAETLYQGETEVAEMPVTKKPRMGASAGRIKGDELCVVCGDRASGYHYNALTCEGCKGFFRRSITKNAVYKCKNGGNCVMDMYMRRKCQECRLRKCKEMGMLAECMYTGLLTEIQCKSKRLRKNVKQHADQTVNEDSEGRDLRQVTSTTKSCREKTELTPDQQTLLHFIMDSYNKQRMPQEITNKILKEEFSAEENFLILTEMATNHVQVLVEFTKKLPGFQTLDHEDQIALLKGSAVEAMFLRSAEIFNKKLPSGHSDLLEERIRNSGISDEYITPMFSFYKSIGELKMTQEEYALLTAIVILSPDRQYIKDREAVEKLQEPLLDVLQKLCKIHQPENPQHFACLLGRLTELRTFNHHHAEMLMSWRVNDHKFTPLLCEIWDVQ

[1] = molecular target: T2, G-protein coupled bile acid receptor 1 (Homo sapiens, UniProt Q8TDU6); test: Agonist activity at human TGR5 expressed in HEK293 cells co-transfected with CRE-Luc reporter plasmid assessed as receptor transactivation incubated for 5.5 hrs by luciferase reporter gene assay; type: cell-based
T2 sequence (Q8TDU6 whole entry): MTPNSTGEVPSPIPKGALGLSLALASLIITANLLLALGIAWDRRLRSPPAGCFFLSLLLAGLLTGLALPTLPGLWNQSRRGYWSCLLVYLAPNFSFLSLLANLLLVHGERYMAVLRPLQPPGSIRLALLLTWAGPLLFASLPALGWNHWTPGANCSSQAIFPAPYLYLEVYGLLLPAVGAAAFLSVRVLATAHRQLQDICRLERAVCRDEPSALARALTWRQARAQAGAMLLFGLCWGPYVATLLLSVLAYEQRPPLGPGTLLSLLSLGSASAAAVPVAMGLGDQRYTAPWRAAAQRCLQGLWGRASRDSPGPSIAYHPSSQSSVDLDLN

[2] = Drug uptake in ICR mouse liver at 15 mg/kg, po measured after 1.5 hrs by LC-MS/MS analysis; type: ADME, organism-based; details: read-out: Drug uptake
Outline: (§1)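 Overnight-fasted male ICR mice (n = 3 per time point) received single oral 15 mg/kg and were refed 2 h later. Blood and liver were taken at 1.5, 4 and 8 h. Serum (10 µL) was precipitated with 100 µL methanol/acetonitrile (1:1). Liver was homogenized in ten times its weight of the same solvent. Supernatants were diluted 1:1 in ACN/H₂O and analyzed by LC-MS/MS. The ratio is liver conc (ng/g) over plasma conc (ng/mL).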

[3] = Plasma concentration in ICR mouse at 15 mg/kg, po measured after 1.5 hrs by LC-MS/MS analysis; type: ADME, organism-based; outline: as §1
[4] = molecular target: T3, TGR5 (G-protein coupled bile acid receptor 1) (Homo sapiens, UniProt Q8TDU6); test: Agonist activity at human TGR5 expressed in HEK293 cells co-transfected with CRE-Luc reporter plasmid assessed as receptor transactivation incubated for 5.5 hrs by luciferase reporter gene assay relative to OCA; type: cell-based; details: read-out: Efficacy
T3 sequence (Q8TDU6 whole entry): T2 sequence (Q8TDU6 whole entry)

[5] = Ratio of drug uptake in ICR mouse liver to plasma at 15 mg/kg, po measured after 8 hrs by LC-MS/MS analysis; type: ADME, organism-based; outline: as §1
[6] = Drug uptake in ICR mouse liver at 15 mg/kg, po measured after 4 hrs by LC-MS/MS analysis; type: ADME, organism-based; details: read-out: Drug uptake; outline: as §1
[7] = molecular target: T4, Bile acid receptor (Mus musculus) (UniProt Q60641); test: Agonist activity at FXR in C57BL/6J mouse hepatocytes assessed as upregulation of BSEP mRNA expression at 0.4 to 10 uM incubated for 24 hrs by qRT-PCR analysis; type: cell-based; details: Hepatocyte, filed as agonist, dose 0.4-10 µM
T4 sequence (whole entry): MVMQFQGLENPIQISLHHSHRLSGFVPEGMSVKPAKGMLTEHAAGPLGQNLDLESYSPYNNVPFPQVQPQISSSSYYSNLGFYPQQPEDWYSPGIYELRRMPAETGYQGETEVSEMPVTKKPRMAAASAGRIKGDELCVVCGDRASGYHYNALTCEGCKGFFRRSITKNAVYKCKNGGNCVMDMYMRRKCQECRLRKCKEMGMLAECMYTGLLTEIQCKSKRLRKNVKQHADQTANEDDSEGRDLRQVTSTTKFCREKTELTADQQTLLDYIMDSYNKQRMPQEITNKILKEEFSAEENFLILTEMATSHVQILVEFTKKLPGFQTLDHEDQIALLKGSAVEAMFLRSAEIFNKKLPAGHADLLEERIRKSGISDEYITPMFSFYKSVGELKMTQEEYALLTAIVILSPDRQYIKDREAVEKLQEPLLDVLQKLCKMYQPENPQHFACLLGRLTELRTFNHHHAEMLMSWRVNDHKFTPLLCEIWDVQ
Outline: (§2)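 Hepatocytes isolated from overnight-fasted male C57BL/6J mice (8–12 weeks), allowed 4 h to adhere, then given vehicle (0.5% DMSO) or compound at 0.4, 2 and 10 μM for 24 h. TRIzol RNA extraction, then qRT-PCR with GAPDH normalization by ΔΔCt. Values are expressed as fold over vehicle (mean ± S.E.M, n = 3).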

[8] = Ratio of drug uptake in ICR mouse liver to plasma at 15 mg/kg, po measured after 4 hrs by LC-MS/MS analysis; type: ADME, organism-based; outline: as §1
[9] = molecular target: T4, Bile acid receptor (Mus musculus); test: In vivo agonist activity at FXR in C57BL/6J mouse assessed as downregulation of CYP8B1 mRNA expression in liver at 10 mg/kg, po measured after 6 hrs by qRT-PCR analysis; type: functional, organism-based
Outline: (§3)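 Male C57BL/6J mice (7–8 weeks) were fasted 3 h, then dosed orally once in 0.25% CMC-Na (wt/vol) vehicle. Sacrificed 6 h post-dose; liver snap-frozen at -80 °C. TRIzol RNA extraction and qRT-PCR with GAPDH normalization (ΔΔCt). Results are fold over vehicle group (mean ± S.E.M, n = 6).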

[10] = Plasma concentration in ICR mouse at 15 mg/kg, po measured after 4 hrs by LC-MS/MS analysis; type: ADME, organism-based; outline: as §1
[11] = molecular target: T4, Bile acid receptor (Mus musculus); test: Agonist activity at FXR in C57BL/6J mouse hepatocytes assessed as upregulation of SHP mRNA expression incubated for 24 hrs by qRT-PCR analysis; type: cell-based; details: Hepatocyte, filed as agonist, dose 0.4-10 µM; outline: as §2
[12] = Ratio of drug uptake in ICR mouse liver to plasma at 15 mg/kg, po measured after 1.5 hrs by LC-MS/MS analysis; type: ADME, organism-based; outline: as §1
[13] = Plasma concentration in ICR mouse at 15 mg/kg, po measured after 8 hrs by LC-MS/MS analysis; type: ADME, organism-based; outline: as §1
[14] = molecular target: T4, Bile acid receptor (Mus musculus); test: In vivo agonist activity at FXR in C57BL/6J mouse assessed as fold upregulation of SHP mRNA expression in liver at 10 mg/kg, po measured after 6 hrs by qRT-PCR analysis relative to control; type: functional, organism-based; outline: as §3
[15] = molecular target: T4, Bile acid receptor (Mus musculus); test: Agonist activity at FXR in C57BL/6J mouse hepatocytes assessed as fold upregulation of SHP mRNA expression at 10 uM incubated for 24 hrs by qRT-PCR analysis relative to control; type: cell-based; details: Hepatocyte; outline: as §2
[16] = molecular target: T4, Bile acid receptor (Mus musculus); test: In vivo agonist activity at FXR in C57BL/6J mouse assessed as fold upregulation of SHP mRNA expression in ileum at 10 mg/kg, po measured after 6 hrs by qRT-PCR analysis relative to control; type: functional, organism-based
Outline: (§4)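 Fasting of male C57BL/6J mice (7–8 weeks) for 3 h preceded a single oral dose in 0.25% CMC-Na (wt/vol). Ileum was collected 6 h after dosing and snap-frozen. RNA was extracted with TRIzol for qRT-PCR, normalized to GAPDH (ΔΔCt). Reported as fold of vehicle group (mean ± SEM, n = 6).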

[17] = Drug uptake in ICR mouse liver at 15 mg/kg, po measured after 8 hrs by LC-MS/MS analysis; type: ADME, organism-based; details: read-out: Drug uptake; outline: as §1
[18] = molecular target: T4, Bile acid receptor (Mus musculus); test: In vivo agonist activity at FXR in C57BL/6J mouse assessed as downregulation of CYP7A1 mRNA expression in liver at 10 mg/kg, po measured after 6 hrs by qRT-PCR analysis; type: functional, organism-based; outline: as §3
[19] = molecular target: T4, Bile acid receptor (Mus musculus); test: In vivo agonist activity at FXR in C57BL/6J mouse assessed as fold upregulation of FGF15 mRNA expression in ileum at 10 mg/kg, po measured after 6 hrs by qRT-PCR analysis relative to control; type: functional, organism-based; outline: as §4

## C/C(=N\OCc1cccc(C(=O)O)c1)c1ccc(OCc2c(-c3c(Cl)cccc3Cl)noc2C2CC2)c(Cl)c1
Bile acid receptor
  EC50: 259 nM

## C/C(=N\OCc1cc(C(=O)O)ccc1C#N)c1ccc(OCc2c(-c3c(Cl)cccc3Cl)noc2C2CC2)cc1Cl
[1]
  EC50: > 100 µM
[2]
  concentration at 1.5 h: 4530 ng/g
[3]
  concentration at 1.5 h: 124 ng/mL
Bile acid receptor
  EC50: 45.2 nM
[4]
  Emax at 5.5 h: 1.1%
[5]
  Kp at 8 h: 43
[6]
  concentration at 4 h: 2610 ng/g
[7]
  Activity: Active
[8]
  Kp at 4 h: 57
[9]
  Activity: Active
[10]
  concentration at 4 h: 45.4 ng/mL
[11]
  Activity: Dose-Dependent Effect
[12]
  Kp at 1.5 h: 37
[13]
  concentration at 8 h: 7.8 ng/mL
[14]
  fold change (FC): 2
[15]
  fold change (FC): > 40
[16]
  fold change (FC): 20
[17]
  concentration at 8 h: 341 ng/g
[18]
  Activity: Active
[19]
  fold change (FC): 5

## C/C(=N\OCc1cccc(C(=O)O)c1)c1ccc(OCc2c(-c3c(Cl)cccc3Cl)noc2C2CC2)cc1Br
Bile acid receptor
  EC50: 37.2 nM

## C/C(=N\OCc1ccc(C(=O)O)o1)c1ccc(OCc2c(-c3c(Cl)cccc3Cl)noc2C2CC2)cn1
Bile acid receptor
  EC50: 1390 nM

## C/C(=N\OCc1cccc(C(=O)O)c1)c1ccc(OCc2c(-c3ccccc3OC(F)(F)F)noc2C2CC2)cc1Cl
Bile acid receptor
  EC50: 108 nM

## COc1cc(/C(C)=N/OCc2cc(C)cc(C(=O)O)c2)ccc1OCc1c(-c2ccccc2OC(F)(F)F)noc1C1CC1
Bile acid receptor
  EC50: > 1850 nM

## C/C(=N\OCc1cncc(C(=O)O)c1)c1ccc(OCc2c(-c3ccccc3OC(F)(F)F)noc2C2CC2)c(F)c1
Bile acid receptor
  EC50: 728 nM

## C/C(=N\OCc1cc(C(=O)O)ccc1C#N)c1ccc(OCc2c(-c3ccccc3OC(F)(F)F)noc2C2CC2)c(F)c1
Bile acid receptor
  EC50: 347 nM

## C/C(=N\OCc1cccc(C(=O)O)c1)c1ccc(OCc2c(-c3c(Cl)cccc3Cl)noc2C2CC2)cn1
Bile acid receptor
  EC50: 234 nM

## C/C(=N\OCc1ccc(C(=O)O)cc1)c1ccc(OCc2c(-c3c(Cl)cccc3Cl)noc2C2CC2)cc1Cl
Bile acid receptor
  EC50: 134 nM

## C/C(=N\OCc1cncc(C(=O)O)c1)c1ccc(OCc2c(-c3c(Cl)cccc3Cl)noc2C2CC2)cc1Cl
Bile acid receptor
  EC50: 65 nM
